Experiments:
MS2 coat protein [1] = assay: apparent Kd, MS2 coat protein; higher = weaker binding; RNA-MaP array
Outline: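 On an Illumina sequencing chip, sequenced DNA templates served for transcription of the designed RNAs, which were then bound at room temperature by fluorescently labeled MS2 coat protein at 1.5 nM to 3 μM, with or without input ligand. Apparent Kd is the median of the fits to each cluster's binding curve. Only designs measured on at least 10 clusters were kept.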

MS2 coat protein [2] = assay: apparent Kd, MS2 coat protein; higher = weaker binding; RNA-MaP array; FMN 200 µM where present
Outline: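 Stalled E. coli RNA polymerase transcribed each design on Illumina sequencing-chip clusters. The clusters were titrated with SNAP-549-labelled MS2 coat protein, starting at 0.7 or 1.5 nM and doubling up to 3 µM, first without ligand and then with constant ligand, in 100 mM Tris-HCl pH 7.5, 80 mM KCl, 4 mM MgCl2, BSA, DTT, yeast tRNA and Tween-20. Green signal was normalised to red-channel RNA signal and to the control-cluster median Fmax. The apparent Kd is the median of filtered binding-curve fits made for each cluster.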

[3] = designed as: ON switch for flavin mononucleotide, no ligand
[4] = ligand present: flavin mononucleotide, designed as: ON switch for flavin mononucleotide
[5] = designed as: OFF switch for flavin mononucleotide, no ligand
[6] = ligand present: flavin mononucleotide, designed as: OFF switch for flavin mononucleotide

Sequence | apparent Kd (MS2 coat protein [2]; [3]) [nM] | apparent Kd (MS2 coat protein [2]; [4]) [nM] | other results
AAACAAAUGCAAGGAUAUCAUAAUACAAACAGGAGAGAAGGUGCAGAGCACAUGAGGAUCACCCAUGUCCUAGGAUAUUCCUAA | – | – | apparent Kd (MS2 coat protein [1]; [3]): 121 nM; apparent Kd (MS2 coat protein [1]; [4]): 80.4 nM
AAACACAACCAGAAGGCCAAAACAUGAGGAUCACCCAUGUAGAUAAGAAGAGUAAGCACUGUCAUGGAGGAUAUGGGUCAAAAC | – | – | apparent Kd (MS2 coat protein [1]; [3]): 20.8 nM; apparent Kd (MS2 coat protein [1]; [4]): 7.12 nM
AAACAUACGUGAGGAUAUCCCGUUUGAGAGGCUAGUAUCAUCGAAACAUGAGGAUCACCCAUGUCGGAGAAGGCACUACAGGAG | – | – | apparent Kd (MS2 coat protein [1]; [3]): 6.63 nM; apparent Kd (MS2 coat protein [1]; [4]): 6.6 nM
AAACGACAUGAGGAUCACCCAUGUACCUUUUACCUAGGAUAUCAGGUGCAUCAUACGUGCUGAGAAGGAGGCUCGC | – | – | apparent Kd (MS2 coat protein [1]; [3]): 64.1 nM; apparent Kd (MS2 coat protein [1]; [4]): 59.7 nM
AAACUUACAGGAUAUACAUGAGGAUCACCCAUGUAAACGAAACACCAGGUGAUAGUGGGUAGAAGGGAAUAAAC | – | – | apparent Kd (MS2 coat protein [1]; [5]): 22.7 nM; apparent Kd (MS2 coat protein [1]; [6]): 18.5 nM
UUGCUACAUGAGGAUCACCCAUGUCAGGAUAUUGUGUAUACCGUGGAAGCUGUGUCGAUAAGAAGGGACUGUCU | – | – | apparent Kd (MS2 coat protein [2]; [5]): 26.6 nM; apparent Kd (MS2 coat protein [2]; [6]): 30.5 nM
UUGCUCGUGUGAGGAUAUGCCGCCGUUUCGGCUGCAGAAGGUACUUUAAUACAUGAGGAUCACCCAUGUCUCUGUUGUUUCGUG | 26.5 | 26.9 | –
UUGGACGUCGGAGGAUAUGUAGGAUAUUCCUACAUGAGGAUCACCCAUGUUGACAUGGAAGAAGGACAGAAGGACGAUGUCCAU | 352 | 4.83 | –
UUGGACGUCGUAGGAUAGGUAGGAUAUUCCUACAUGAGGAUCACCCAUGUUGACAUGGAAGAAGGACAGAAGGACGAUGUCCAU | 142 | 5.7 | –
UUGGACGUCGUAGGAUAUGUAAGAUAUUCCUACAUGAGGAUCACCCAUGUUGACAUGGAAGAAGGACAGAAGGACGAUGUCCAU | 6.47 | 4.87 | –
UUGGACGUCGUAGGAUAUGUAGAAUAUUCCUACAUGAGGAUCACCCAUGUUGACAUGGAAGAAGGACAGAAGGACGAUGUCCAU | 6.97 | 5.37 | –
UUGGACGUCGUAGGAUAUGUAGGAUAUUACUACAUGAGGAUCACCCAUGUUGACAUGGAAGAAGGACAGAAGGACGAUGUCCAU | 638 | 6.52 | –
UUGGACGUCGUAGGAUAUGUAGGAUAUUCCUACAUGAGGAUCACCCAUGUUCACAUGGAAGAAGGACAGAAGGACGAUGUCCAU | 502 | 5.8 | –
UUGGACGUCGUAGGAUAUGUAGGAUAUUCCUACAUGAGGAUCACCCAUGUUGACAUGGAAGAAGGACAGAAGGACAAUGUCCAU | 414 | 7.5 | –
UUGGACGUCGUAGGAUAUGUAGGAUAUUCCUACAUGAGGAUCACCCAUGUUGACAUGGAAGAAGGACAGAAGGACGAUCUCCAU | 360 | 5.49 | –
UUGGACGUCGUAGGAUAUGUAGGAUAUUCCUACAUGAGGAUCACCCAUGUUGACAUGGAAGAAGGACCGAAGGACGAUGUCCAU | 148 | 691 | –
UUGGACGUCGUAGGAUAUGUAGGAUAUUCCUACAUGAGGAUCACCCAUGUUGACAUGGAAGAAGGACUGAAGGACGAUGUCCAU | 763 | 22.9 | –
UUGGACGUCGUAGGAUAUGUAGGAUAUUCCUACAUGAGGAUCACCCAUGUUGACAUGGAAGAAGGUCAGAAGGACGAUGUCCAU | 344 | 559 | –
UUGGACGUCGUAGGAUAUGUAGGAUUCUCCUACAUGAGGAUCACCCAUGUUGACAUGGAGGACGGACAGAAGGACGGUGUCCAU | 14.1 | 5.64 | –
UUGGACGUCGUAGGAUCUGUAGGAUAUUCCUACAUGAGGAUCACCCAUGUUGACAUGGAAGAAGGACAGAAGGACGAUGUCCAU | 6.35 | 3.7 | –
UUGGACGUCGUAGGAUGUGUAGGAUAUUCCUACAUGAGGAUCACCCAUGUUGACAUGGAAGAAGGACAGAAGGACGAUGUCCAU | 386 | 12.9 | –
UUGGAGUACGUAGGAUAUGUAGGAUAUUCCUACAUGAGGAUCACCCAUGUAUGAAUGGAAGAAGGACAGAAGGACGUGCUCCAU | 19.8 | 13.9 | –
UUGGGACUAUCAGGAUAUGGUGUAGCCCAGUAAAGGACAUGAGGAUCACCCAUGUACCAUUGGUACCAGAAGGGAUGAUCCUAC | 18.4 | 14.8 | –
UUGGUUGUCGUAGGAUAUGGAGGAGAUUCCUACAUGAGGAUCACCCAUGUUCGCAUGGAAGAAGGCCAGAAGGACGAUGACCAU | 80.5 | 62 | –
UUGUACAUAGGAUAUAGUUGUUUGUACAUGAGGAUCACCCAUGUUAUGUAUGUUUUGCUUCUAGAAGGAUGUUGUU | – | – | apparent Kd (MS2 coat protein [2]; [5]): 33.2 nM; apparent Kd (MS2 coat protein [2]; [6]): 24.4 nM
UUGUGCUUAGAGAAGGUUCAAACUACAUAUUGCGCACAUGAGGAUCACCCAUGUUGGUGAAUAAGAAAGGAUAUUUGACUGUAC | – | – | apparent Kd (MS2 coat protein [2]; [5]): 118 nM; apparent Kd (MS2 coat protein [2]; [6]): 85.2 nM

Source: the EternaBench riboswitch data
